Laboratory results reported in ChEMBL document CHEMBL3352437, “Novel 3,5-bis(arylidene)-4-oxo-1-piperidinyl dimers: structure-activity relationships and potent antileukemic and antilymphoma cytotoxicity” (Eur J Med Chem, 2014).
Activity calls are given as the source filed them. The rule behind the calls is not given here.

What was measured:
[1] = test system: CCRF-CEM; test: Induction of apoptosis in human CEM T-lymphocytes assessed as late apoptotic cells at 1 uM after 24 hrs by Annexin V/propidium iodide staining-based FITC analysis (reference value: 0.8%); type: functional
[2] = Cytotoxicity against human HuT-102 cells assessed as dead cells at 1 uM after 24 hrs; type: functional
In short: (§1)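 Dienones added as DMSO solutions to cells in RPMI medium and incubated 24 h at 37°C. Cytotoxicity was scored as cell-membrane disruption by propidium iodide staining and expressed as percentage of dead cells, averaged over three independent experiments.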

[3] = Cytotoxicity against human NALM6 cells assessed as dead cells at 1 uM after 24 hrs; type: functional, NALM-6; in short: as §1
[4] = test system: CCRF-CEM; test: Induction of apoptosis in human CEM T-lymphocytes assessed as viable at necrotic cell stage at 1 uM after 8 hrs by flow cytometric analysis (reference value: 95.7%); type: functional
[5] = test system: DU-145; test: Cytotoxicity against human DU145 cells assessed as dead cells at 1 uM after 24 hrs; type: functional; in short: as §1
[6] = test system: HeLa; test: Antiproliferative activity against human HeLa cells after 72 hrs by coulter counting analysis; type: functional, cell-based
In short: (§2)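 Cells exposed to a range of concentrations in RPMI 1640 at 37°C for 72 h. Surviving cells counted by Coulter counter. IC50 taken from concentration-response curves, mean ± SD of at least three independent experiments.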

[7] = test system: Ramos; test: Cytotoxicity against human Ramos cells assessed as dead cells at 1 uM after 24 hrs; type: functional; in short: as §1
[8] = test system: CCRF-CEM; test: Induction of apoptosis in human CEM T-lymphocytes assessed as caspase3 activation at necrotic cell stage at 1 uM after 8 hrs by flow cytometric analysis (reference value: 0%); type: functional
[9] = test system: CCRF-CEM; test: Induction of apoptosis in human CEM T-lymphocytes assessed as early apoptotic at necrotic cell stage at 1 uM after 8 hrs by flow cytometric analysis (reference value: 4.3%); type: functional
[10] = test system: Jurkat; test: Cytotoxicity against human Jurkat cells assessed as dead cells at 1 uM after 24 hrs; type: functional; in short: as §1
[11] = Antiproliferative activity against human Molt4/C8 cells after 72 hrs by coulter counting analysis; type: functional, cell-based; conditions: MOLT-4, 72 h; in short: as §2
[12] = test system: CCRF-CEM; test: Cytotoxicity against human CEM cells assessed as dead cells at 1 uM after 24 hrs; type: functional; in short: as §1
[13] = test system: Raji; test: Cytotoxicity against human Raji cells assessed as dead cells at 1 uM after 24 hrs; type: functional; in short: as §1
[14] = Cytotoxicity against human MDA231 cells assessed as dead cells at 1 uM after 24 hrs; type: functional, MDA-MB-231; in short: as §1
[15] = test system: CCRF-CEM; test: Induction of apoptosis in human CEM T-lymphocytes assessed as necrotic cells at 1 uM after 24 hrs by Annexin V/propidium iodide staining-based FITC analysis (reference value: 0.2%); type: functional
[16] = test system: MCF7; test: Cytotoxicity against human MCF7 cells assessed as dead cells at 1 uM after 24 hrs; type: functional; in short: as §1
[17] = test system: HS27; test: Cytotoxicity against human HS27 cells assessed as dead cells at 1 uM after 24 hrs; type: cell-based; conditions: hs27, 24 h
In short: (§3)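 Compounds added from DMSO solutions to cells in medium (RPMI; DMEM for Hs-27 fibroblasts) and incubated 24 h at 37°C. Membrane disruption scored by propidium iodide uptake. Result is percentage of dead cells, average of three independent experiments.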

[18] = test system: CCRF-CEM; test: Induction of apoptosis in human CEM T-lymphocytes assessed as viable cells at 1 uM after 24 hrs by Annexin V/propidium iodide staining-based FITC analysis (reference value: 93.4%); type: functional; conditions: read-out: Activity
[19] = test system: LAPC4; test: Cytotoxicity against human LAPC4 cells assessed as dead cells at 1 uM after 24 hrs; type: functional; in short: as §1
[20] = test system: EL4; test: Cytotoxicity against mouse EL4 cells assessed as dead cells at 1 uM after 24 hrs; type: functional; in short: as §1
[21] = test system: CCRF-CEM; test: Induction of apoptosis in human CEM T-lymphocytes assessed as early apoptotic cells at 1 uM after 24 hrs by Annexin V/propidium iodide staining-based FITC analysis (reference value: 5.6%); type: functional
[22] = Cytotoxicity against human MOLT3 cells assessed as dead cells at 1 uM after 24 hrs; type: functional, MOLT-3; in short: as §1
[23] = test system: BJAB; test: Cytotoxicity against human BJAB cells assessed as dead cells at 1 uM after 24 hrs; type: functional; in short: as §1
[24] = test system: YT; test: Cytotoxicity against human YT cells assessed as dead cells at 1 uM after 24 hrs; type: functional; in short: as §1
[25] = test system: HCC70; test: Cytotoxicity against human HCC70 cells assessed as dead cells at 1 uM after 24 hrs; type: functional; in short: as §1
[26] = test system: CCRF-CEM; test: Antiproliferative activity against human CEM cells after 72 hrs by coulter counting analysis; type: functional, cell-based; in short: as §2
[27] = Cytotoxicity against human 22Rvl cells assessed as dead cells at 1 uM after 24 hrs; type: functional; in short: as §1
[28] = Cytotoxicity against human MCF10A cells assessed as dead cells at 1 uM after 24 hrs; type: cell-based; conditions: mcf-10a; in short: as §3
[29] = test system: CCRF-CEM; test: Cytotoxicity against human CEM T-lymphocytes assessed as mitochondrial membrane depolarization at 1 uM after 8 hrs by JC-1 red/green staining analysis; type: functional, cell-based
In short: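 CEM cells (RPMI-1640, 10% FBS, 50,000 per well) were exposed to 1 μM compound for 8 h at 37°C, 5% CO2, in triplicate. They were then stained with 2 μM JC-1; the red signal marks polarized mitochondria and the green signal marks depolarized ones. Green-emitting cells were counted by flow cytometry, about 10,000 events. Controls: untreated, DMSO and CCCP 50 μM.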

[30] = Cytotoxicity against human SupT1 cells assessed as dead cells at 1 uM after 24 hrs; type: functional, SUP-T1; in short: as §1
[31] = test system: L1210; test: Antiproliferative activity against mouse L1210 cells after 72 hrs by coulter counting analysis; type: functional, cell-based; conditions: L1210, 72 h
[32] = test system: CCRF-CEM; test: Induction of apoptosis in human CEM T-lymphocytes assessed as late apoptotic at necrotic cell stage at 1 uM after 8 hrs by flow cytometric analysis (reference value: 0%); type: functional
[33] = Cytotoxicity against human NCI60 cells assessed as inhibition of tumor growth after 24 hrs; type: functional, cell-based; conditions: NCI60, 24 h
[34] = test system: K562; test: Antileukemic activity against human K562 cells assessed as inhibition of tumor growth after 24 hrs; type: functional, cell-based; conditions: K562, 24 h
[35] = Antileukemic activity against human RPMI8226 cells assessed as inhibition of tumor growth after 24 hrs; type: functional, cell-based; conditions: rpmi-8226
[36] = test system: SW-620; test: Cytotoxicity against human SW620 cells assessed as inhibition of tumor growth after 24 hrs; type: functional, cell-based; conditions: SW-620, 24 h
[37] = Cytotoxicity against human HCT15 cells assessed as inhibition of tumor growth after 24 hrs; type: functional, cell-based; conditions: HCT-15, 24 h
[38] = test system: HCC 2998; test: Cytotoxicity against human HCC2998 cells assessed as inhibition of tumor growth after 24 hrs; type: functional, cell-based; conditions: HCC 2998, 24 h
[39] = test system: HL-60(TB); test: Antileukemic activity against human HL-60(TB) cells assessed as inhibition of tumor growth after 24 hrs; type: functional, cell-based; conditions: HL-60, 24 h
[40] = test system: COLO 205; test: Cytotoxicity against human COLO205 cells assessed as inhibition of tumor growth after 24 hrs; type: functional, cell-based; conditions: COLO 205, 24 h
[41] = test system: KM12; test: Cytotoxicity against human KM12 cells assessed as inhibition of tumor growth after 24 hrs; type: functional, cell-based; conditions: KM12, 24 h
[42] = test system: SR; test: Antileukemic activity against human SR cells assessed as inhibition of tumor growth after 24 hrs; type: functional, cell-based
[43] = test system: COLO 205; test: Ratio of 5-fluorouracil IC50 to compound IC50 for human COLO205 cells; type: functional; conditions: pooled result: one value given for 5 cell lines, strains, targets or settings
[44] = test system: MOLT-4; test: Ratio of curcumin IC50 to compound IC50 for human Molt4/C8 cells; type: functional; conditions: pooled result: one value given for 4 cell lines, strains, targets or settings
[45] = test system: MOLT-4; test: Ratio of melphalan IC50 to compound IC50 for human Molt4/C8 cells; type: functional; conditions: pooled result: one value given for 4 cell lines, strains, targets or settings
[46] = test system: RPMI-8226; test: Ratio of melphalan IC50 to compound IC50 for human RPMI8226 cells; type: functional; conditions: pooled result: one value given for 3 cell lines, strains, targets or settings

| SMILES | Activity [2] [%] | Activity [3] [%] | Activity [5] [%] | IC50 [6] [µM] | Activity [7] [%] | Activity [10] [%] | IC50 [11] [µM] | Activity [12] [%] | Activity [13] [%] | Activity [14] [%] | Activity [16] [%] | Activity [17] [%] | Activity [19] [%] | Activity [20] [%] | Activity [22] [%] | Activity [23] [%] | Activity [24] [%] | Activity [25] [%] | IC50 [26] [µM] | IC50 [31] [µM] | further results |
| --- | --- | --- | --- | --- | --- | --- | --- | --- | --- | --- | --- | --- | --- | --- | --- | --- | --- | --- | --- | --- | --- |
| COc1ccc(/C=C2/CN(C(=O)CC(=O)N3C/C(=C\c4ccc(OC)c(OC)c4)C(=O)/C(=C/c4ccc(OC)c(OC)c4)C3)C/C(=C\c3ccc(OC)c(OC)c3)C2=O)cc1OC | 51.6 | 63.9 | 67.4 | 0.37 | 88.6 | 83.9 | 0.388 | 77.6 | 50.8 | 1.8 | 23 | 6.4 | 20.6 | 43.7 | 2.6 | 61 | 32.3 | 2.1 | 0.348 | 0.378 | Activity [1]: 23.3%; Activity [4]: 87.7%; Activity [8]: 0%; Activity [9]: 12.3%; Activity [15]: 3.9%; viability at 1 µM [18]: 2.5%; Activity [21]: 70.2%; Activity [27]: 2%; Activity [28]: 6.1%; Activity [29]: Active; Activity [30]: 31%; Activity [32]: 0% |
| O=C1/C(=C/c2ccc(F)cc2)CN(C(=O)C(=O)N2C/C(=C\c3ccc(F)cc3)C(=O)/C(=C/c3ccc(F)cc3)C2)C/C1=C\c1ccc(F)cc1 | 64.4 | 61.6 | 15.2 | 0.388 | 53.3 | 87.8 | 0.083 | 85.3 | 33.5 | 5.5 | 16.2 | 0.6 | 11.3 | 34.7 | 3.1 | 61.8 | 17.1 | 6.6 | 0.221 | 0.422 | IC50 [33]: 0.58 µM; IC50 [34]: 0.28 µM; IC50 [35]: 0.12 µM; IC50 [36]: 0.32 µM; IC50 [37]: 0.16 µM; IC50 [38]: 0.62 µM; Activity [27]: 30.1%; Activity [28]: 7.7%; IC50 [39]: 1.12 µM; IC50 [40]: 0.63 µM; IC50 [41]: 0.3 µM; Activity [30]: 35.6%; IC50 [42]: 0.16 µM |
| COc1cc(/C=C2/CN(C(=O)CC(=O)N3C/C(=C\c4cc(OC)c(OC)c(OC)c4)C(=O)/C(=C/c4cc(OC)c(OC)c(OC)c4)C3)C/C(=C\c3cc(OC)c(OC)c(OC)c3)C2=O)cc(OC)c1OC |  |  |  | 0.216 |  |  | 0.06 |  |  |  |  |  |  |  |  |  |  |  | 0.284 | 0.214 | Ratio IC50 [43]: 141; IC50 [33]: 0.05 µM; IC50 [34]: 0.03 µM; Ratio IC50 [44]: 66.8; Ratio IC50 [45]: 14.2; IC50 [35]: 0.05 µM; Ratio IC50 [46]: 1890; IC50 [36]: 0.05 µM; IC50 [37]: 0.03 µM; IC50 [38]: 0.1 µM; IC50 [39]: 0.04 µM; IC50 [40]: 0.06 µM; IC50 [41]: 0.04 µM; IC50 [42]: 0.01 µM |
